Blank lines part the entries; values can stand above or below the molecule they belong to.
Columns and labels:
D(2) dopamine receptor [1] = biological target: T1, D(2) dopamine receptor (Rattus norvegicus, UniProt P61169); assay: In vitro ability to inhibit the binding of [3H]spiperone to dopamine receptor D2 in rat striatal membranes.; format: cell membranes, Membrane
Rattus norvegicus [2] = assay: Evaluated in vitro for antipsychotic activity (hyperactivity) for the block of apomorphine induced response after ip administration 60 min prior to apomorphine (1 mg/kg sc); format: functional
In short: (§1)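 Male Sprague-Dawley rats (270–325 g) received compound ip, in saline or in acetic acid plus distilled water, 60 min before apomorphine HCl (1 mg/kg sc, neck). Hyperactivity and stereotypies were scored 5, 20, 40 and 60 min after apomorphine.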

D(2) dopamine receptor [3] = biological target: T1, D(2) dopamine receptor; assay: Inhibition of [3H]raclopride binding to rat striatal membrane Dopamine receptor D2
Rattus norvegicus [4] = assay: Evaluated in vitro for antipsychotic activity (stereotypies) for the block of apomorphine induced response after ip administration 60 min prior to apomorphine (1 mg/kg sc); format: functional; in short: as §1
Rattus norvegicus [5] = assay: Dose which blocks the hypothermic effect of apomorphine by 50% against Sprague-Dawley rats when administered intraperitoneally; format: functional; conditions: ip
In short: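 Sprague-Dawley rats (n = 6 per group) were pretreated ip with saline or compound 60 min before apomorphine HCl (1 mg/kg sc). Core temperature was taken by rectal probe before dosing, before apomorphine and 15 min after it. Mean changes were expressed as percent of control.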

Rattus norvegicus [6] = assay: Catalepsy interval defined as the time required for both fore limbs to be removed from the bar when administered intraperitoneally; format: functional; conditions: ip
In short: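 Rats given test compound ip, then tested on a horizontal bar (1.5 cm diameter, 7 cm above cage floor) at 20, 40, 60, 90, 120 and 240 min after injection. A saline control group was tested the same way. An animal counted as cataleptic if it held ≥ 15 s. The proportion cataleptic at each dose gave dose-response curves, and ED50 came from probit analysis.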

T1 sequence (P61169 whole entry): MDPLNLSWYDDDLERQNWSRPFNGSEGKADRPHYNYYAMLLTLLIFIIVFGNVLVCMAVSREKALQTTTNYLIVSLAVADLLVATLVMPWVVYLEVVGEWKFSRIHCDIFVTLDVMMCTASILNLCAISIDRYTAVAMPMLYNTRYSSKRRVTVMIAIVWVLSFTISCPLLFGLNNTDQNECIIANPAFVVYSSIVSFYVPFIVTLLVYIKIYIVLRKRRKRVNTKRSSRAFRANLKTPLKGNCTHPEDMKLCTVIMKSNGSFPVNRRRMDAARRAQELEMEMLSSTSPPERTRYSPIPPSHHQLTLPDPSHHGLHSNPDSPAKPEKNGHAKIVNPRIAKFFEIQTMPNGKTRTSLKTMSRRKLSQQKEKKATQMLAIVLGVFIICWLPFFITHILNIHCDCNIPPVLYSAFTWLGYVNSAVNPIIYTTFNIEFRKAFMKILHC

SMILES: CCN1CCC[C@H]1CNC(=O)c1c(O)c(OC)cc(Br)c1OC
- IC50 (D(2) dopamine receptor [1]): 67 nM
- ED50 (Rattus norvegicus [2]): 1.3 µmol/kg
- Ki (D(2) dopamine receptor [3]): 8.38 nM
- ED50 (Rattus norvegicus [4]): 12 µmol/kg

SMILES: CCN1CCC[C@H]1CNC(=O)c1c(O)ccc(O)c1OC
- IC50 (D(2) dopamine receptor [1]): 56 nM

SMILES: C=CCN1CCC[C@H]1CNC(=O)c1c(O)c(OC)cc(Br)c1OC
- IC50 (D(2) dopamine receptor [1]): 44 nM

SMILES: CCCc1cc(OC)c(OC)c(C(=O)NC[C@@H]2CCCN2CC)c1O.O=C(O)/C(O)=C(\O)C(=O)O
- Ki (D(2) dopamine receptor [3]): 0.023 nM

SMILES: CCN1CCC[C@H]1CNC(=O)c1c(OC)ccc(OC)c1O
- IC50 (D(2) dopamine receptor [1]): 205 nM

SMILES: CCc1cc(OC)c(O)c(C(=O)NC[C@@H]2CCCN2CC)c1OC
- IC50 (D(2) dopamine receptor [1]): 19 nM

SMILES: CCc1cc(OC)c(OC)c(C(=O)NC[C@@H]2CCCN2CC)c1O
- IC50 (D(2) dopamine receptor [1]): 0.77 nM
- Ki (D(2) dopamine receptor [3]): 0.033 nM

SMILES: CCN1CCC[C@@H]1CNC(=O)c1c(O)c(OC)cc(Br)c1OC
- IC50 (D(2) dopamine receptor [1]): 6170 nM

SMILES: CCN1CCC[C@@H]1CNC(=O)c1c(O)c(Br)cc(OC)c1OC
- IC50 (D(2) dopamine receptor [1]): 79 nM
- ED50 (Rattus norvegicus [2]): 12.6 µmol/kg
- Ki (D(2) dopamine receptor [3]): 6.54 nM
- ED50 (Rattus norvegicus [4]): 5.3 µmol/kg

SMILES: CCN1CCC[C@H]1CNC(=O)c1c(O)ccc(OC)c1OC
- Ki (D(2) dopamine receptor [3]): 0.75 nM

SMILES: CCN1CCC[C@H]1CNC(=O)c1c(O)c(Br)cc(N)c1OC
- IC50 (D(2) dopamine receptor [1]): 33 nM

SMILES: CCN1CCC[C@H]1CNC(=O)c1c(O)c(Br)cc(O)c1OC
- IC50 (D(2) dopamine receptor [1]): 1.9 nM

SMILES: CCc1cc(Cl)c(OC)c(C(=O)NC[C@@H]2CCCN2CC)c1O [ETICLOPRIDE]
- ED50 (Rattus norvegicus [5]): 0.09 µmol/kg
- ED50 (Rattus norvegicus [2]): 0.015 µmol/kg
- ED50 (Rattus norvegicus [6]): 0.74 µmol/kg
- ED50 (Rattus norvegicus [4]): 0.19 µmol/kg

SMILES: O=C(CCCN1CCC(O)(c2ccc(Cl)cc2)CC1)c1ccc(F)cc1 [HALOPERIDOL]
- ED50 (Rattus norvegicus [5]): 0.35 µmol/kg
- ED50 (Rattus norvegicus [2]): 0.37 µmol/kg
- ED50 (Rattus norvegicus [6]): 0.9 µmol/kg
- ED50 (Rattus norvegicus [4]): 0.27 µmol/kg

SMILES: CCN1CCC[C@H]1CNC(=O)c1cc(S(N)(=O)=O)ccc1OC [LEVOSULPIRIDE]
- ED50 (Rattus norvegicus [5]): 8 µmol/kg
- ED50 (Rattus norvegicus [2]): 55 µmol/kg
- ED50 (Rattus norvegicus [6]): 280 µmol/kg
- ED50 (Rattus norvegicus [4]): 290 µmol/kg

SMILES: CCN1CCC[C@H]1CNC(=O)c1c(O)c(Cl)cc(Cl)c1OC [RACLOPRIDE]
- ED50 (Rattus norvegicus [5]): 0.2 µmol/kg
- ED50 (Rattus norvegicus [6]): 11 µmol/kg

More lines, main results first:

- IC50 (D(2) dopamine receptor [1]): 820 nM
SMILES: CCc1cc(OC)c(OC)c(C(=O)NC[C@@H]2CCCN2CC)c1OC

- IC50 (D(2) dopamine receptor [1]): 1.7 nM
- Ki (D(2) dopamine receptor [3]): 0.087 nM
SMILES: CCN1CCC[C@H]1CNC(=O)c1c(O)c(Cl)cc(OC)c1OC

- IC50 (D(2) dopamine receptor [1]): 21 nM
SMILES: CCN1CCC[C@H]1CNC(=O)c1c(N)c(Br)cc(OC)c1OC

- IC50 (D(2) dopamine receptor [1]): 71 nM
SMILES: CCN1CCC[C@H]1CNC(=O)c1c(O)c(OC)cc(Cl)c1OC

- IC50 (D(2) dopamine receptor [1]): 1750 nM
SMILES: CCN1CCC[C@H]1CNC(=O)c1c(OC)c(Br)cc(OC)c1OC

- IC50 (D(2) dopamine receptor [1]): 420 nM
SMILES: CCN1CCC[C@H]1CNC(=O)c1c(OC)c(Cl)cc(OC)c1OC

- IC50 (D(2) dopamine receptor [1]): 2960 nM
SMILES: CCCc1cc(OC)c(OC)c(C(=O)NC[C@@H]2CCCN2CC)c1OC

- Ki (D(2) dopamine receptor [3]): 0.064 nM
SMILES: CCN1CCC[C@H]1CNC(=O)c1c(O)c(Br)cc(OC)c1OC
- ED50 (Rattus norvegicus [5]): 0.005 µmol/kg
- ED50 (Rattus norvegicus [6]): 0.14 µmol/kg

Reference: ChEMBL document CHEMBL1125080, “Potential antipsychotic agents 5. Synthesis and antidopaminergic properties of substituted 5,6-dimethoxysalicylamides and related compounds” (J Med Chem, 1990)
